Key:
HepG2 = experiment: Cytotoxicity against human HepG2 cells after 48 hrs by MTT assay; assay type: functional, cell-based; conditions: HepG2, 48 h
Procedure, shortened: (§1)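 MTT assay on cells grown in DMEM with 10% FBS and split at 70-80% confluence by trypsinization. Seeded 1×10^4 cells/well, attached 24 h at 37 °C. Compounds came from 10 mM DMSO stocks diluted in medium to a concentration series, with 0.1% DMSO as negative control. Cells were exposed for 48 h at 37 °C, then given MTT for 4 h. Formazan was dissolved in DMSO and read at 570 nm. IC50 was fitted from % inhibition versus control, mean of three independent experiments.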

A549 [1] = experiment: Cytotoxicity against human A549 cells after 48 hrs by MTT assay; assay type: functional, cell-based; conditions: A549, 48 h; procedure, shortened: as §1
MDA-MB-231 [2] = experiment: Cytotoxicity against human MDA-MB-231 cells after 48 hrs by MTT assay; assay type: functional, cell-based; conditions: MDA-MB-231, 48 h; procedure, shortened: as §1
MCF7 = experiment: Cytotoxicity against human MCF7 cells after 48 hrs by MTT assay; assay type: functional, cell-based; conditions: MCF7, 48 h; procedure, shortened: as §1
MDA-MB-231 [3] = experiment: Induction of cell cycle arrest in human MDA-MB-231 cells assessed as accumulation at subG1 phase at 20 uM after 48 hrs by propidium iodide staining based FACS analysis (reference value: 1.69%); assay type: functional
MDA-MB-231 [4] = experiment: Induction of cell cycle arrest in human MDA-MB-231 cells assessed as accumulation at subG1 phase at 40 uM after 48 hrs by propidium iodide staining based FACS analysis (reference value: 1.69%); assay type: functional
MDA-MB-231 [5] = experiment: Induction of cell cycle arrest in human MDA-MB-231 cells assessed as accumulation at subG1 phase at 80 uM after 48 hrs by propidium iodide staining based FACS analysis (reference value: 1.69%); assay type: functional
MDA-MB-231 [6] = experiment: Induction of cell cycle arrest in human MDA-MB-231 cells assessed as accumulation at G0/G1 phase at 20 uM after 48 hrs by propidium iodide staining based FACS analysis (reference value: 37.97%); assay type: functional
MDA-MB-231 [7] = experiment: Induction of cell cycle arrest in human MDA-MB-231 cells assessed as accumulation at G0/G1 phase at 40 uM after 48 hrs by propidium iodide staining based FACS analysis (reference value: 37.97%); assay type: functional
MDA-MB-231 [8] = experiment: Induction of cell cycle arrest in human MDA-MB-231 cells assessed as accumulation at G0/G1 phase at 80 uM after 48 hrs by propidium iodide staining based FACS analysis (reference value: 37.97%); assay type: functional
MDA-MB-231 [9] = experiment: Induction of cell cycle arrest in human MDA-MB-231 cells assessed as accumulation at S phase at 20 uM after 48 hrs by propidium iodide staining based FACS analysis (reference value: 42.22%); assay type: functional
MDA-MB-231 [10] = experiment: Induction of cell cycle arrest in human MDA-MB-231 cells assessed as accumulation at S phase at 40 uM after 48 hrs by propidium iodide staining based FACS analysis (reference value: 42.22%); assay type: functional
MDA-MB-231 [11] = experiment: Induction of cell cycle arrest in human MDA-MB-231 cells assessed as accumulation at S phase at 80 uM after 48 hrs by propidium iodide staining based FACS analysis (reference value: 42.22%); assay type: functional
MDA-MB-231 [12] = experiment: Induction of cell cycle arrest in human MDA-MB-231 cells assessed as accumulation at G2/M phase at 20 uM after 48 hrs by propidium iodide staining based FACS analysis (reference value: 18.12%); assay type: functional
MDA-MB-231 [13] = experiment: Induction of cell cycle arrest in human MDA-MB-231 cells assessed as accumulation at G2/M phase at 40 uM after 48 hrs by propidium iodide staining based FACS analysis (reference value: 18.12%); assay type: functional
MDA-MB-231 [14] = experiment: Induction of cell cycle arrest in human MDA-MB-231 cells assessed as accumulation at G2/M phase at 80 uM after 48 hrs by propidium iodide staining based FACS analysis (reference value: 18.12%); assay type: functional
MDA-MB-231 [15] = experiment: Induction of cell cycle arrest in human MDA-MB-231 cells assessed as accumulation at G2/M phase after 48 hrs by propidium iodide staining based FACS analysis (reference value: 18.12%); assay type: functional
MDA-MB-231 [16] = experiment: Cytotoxicity against human MDA-MB-231 cells after 48 hrs by MTT assay relative to fluorouracil; assay type: functional
A549 [17] = experiment: Cytotoxicity against human A549 cells after 48 hrs by MTT assay relative to fluorouracil; assay type: functional

SMILES | IC50 (HepG2) [µM] | IC50 (A549 [1]) [µM] | IC50 (MDA-MB-231 [2]) [µM] | IC50 (MCF7) [µM] | also measured
COc1cccc(Nc2nccc(NC3CCN(S(C)(=O)=O)CC3)n2)c1 | 67.9 | > 200 | 109 | 72.1 | 
COc1ccc(CNc2nc(NC3CCN(S(C)(=O)=O)CC3)ncc2Cl)cc1 | > 200 | 60.9 | 34.1 | 64.8 | 
CN1CCN(c2ccnc(Nc3ccc(Cl)cc3)n2)CC1 | > 200 | > 200 | > 200 | > 200 | 
CS(=O)(=O)N1CCC(Nc2ncc(Cl)c(NCc3ccccc3)n2)CC1 | > 200 | 46.8 | 11.7 | 32.4 | 
COc1ccc(CCNc2nc(NC3CCN(S(C)(=O)=O)CC3)ncc2Cl)cc1 | > 200 | > 200 | > 200 | > 200 | 
CS(=O)(=O)N1CCC(Nc2nccc(NCc3ccccc3)n2)CC1 | 149 | 42.5 | 60.8 | 98.5 | 
CN1CCN(c2nccc(NCc3ccccc3)n2)CC1 | > 200 | > 200 | > 200 | > 200 | 
COc1ccccc1CCNc1nccc(N2CCN(C)CC2)n1 | > 200 | > 200 | > 200 | > 200 | 
COc1cccc(Nc2ccnc(N3CCN(C)CC3)n2)c1 | > 200 | > 200 | > 200 | > 200 | 
COc1ccc(Nc2nccc(N3CCN(C)CC3)n2)cc1 | > 200 | > 200 | > 200 | > 200 | 
CS(=O)(=O)N1CCC(Nc2ncc(Cl)c(Nc3ccccc3)n2)CC1 | > 200 | > 200 | > 200 | > 200 | 
COc1ccc(Nc2nc(NC3CCN(S(C)(=O)=O)CC3)ncc2Cl)cc1 | > 200 | > 200 | > 200 | > 200 | 
COc1ccc(CNc2nccc(NC3CCN(S(C)(=O)=O)CC3)n2)cc1 | 20.2 | 12.8 | 7.46 | 16.2 | Activity (MDA-MB-231 [3]): 1.09%; Activity (MDA-MB-231 [4]): 1.03%; Activity (MDA-MB-231 [5]): 1.26%; Activity (MDA-MB-231 [6]): 33.09%; Activity (MDA-MB-231 [7]): 32.55%; Activity (MDA-MB-231 [8]): 31.01%; Activity (MDA-MB-231 [9]): 32.03%; Activity (MDA-MB-231 [10]): 29.91%; Activity (MDA-MB-231 [11]): 26.78%; Activity (MDA-MB-231 [12]): 33.79%; Activity (MDA-MB-231 [13]): 36.51%; Activity (MDA-MB-231 [14]): 40.95%; Activity (MDA-MB-231 [15]): Dose-dependent effect; Ratio IC50 (MDA-MB-231 [16]): 2; Ratio IC50 (A549 [17]): 2
COc1cccc(Nc2nc(NC3CCN(S(C)(=O)=O)CC3)ncc2Cl)c1 | > 200 | > 200 | > 200 | > 200 | 
CS(=O)(=O)N1CCC(Nc2ncc(Cl)c(NCCc3ccc(Cl)cc3)n2)CC1 | > 200 | > 200 | > 200 | > 200 | 
COc1cccc(Nc2ccnc(NC3CCN(S(C)(=O)=O)CC3)n2)c1 | 86.6 | > 200 | 29.4 | 77.8 | 
COc1ccc(CNc2ccnc(N3CCN(C)CC3)n2)cc1 | > 200 | > 200 | > 200 | > 200 | 
CS(=O)(=O)N1CCC(Nc2ncc(Cl)c(Nc3ccc(Cl)cc3)n2)CC1 | > 200 | > 200 | > 200 | > 200 | 
COc1ccc(CNc2ccnc(NC3CCN(S(C)(=O)=O)CC3)n2)cc1 | 51.7 | 51.6 | 33.7 | 57.2 | 
COc1ccc(CCNc2nccc(NC3CCN(S(C)(=O)=O)CC3)n2)cc1 | 20 | 21.4 | 15.8 | 32.8 | 
CS(=O)(=O)N1CCC(Nc2ncc(Cl)c(NCCc3ccccc3)n2)CC1 | 123 | > 200 | > 200 | > 200 | 
COc1ccc(Nc2nccc(NC3CCN(S(C)(=O)=O)CC3)n2)cc1 | 86.2 | 91.7 | 57.7 | > 200 | 
CS(=O)(=O)N1CCC(Nc2ccnc(Nc3ccc(Cl)cc3)n2)CC1 | 92.6 | > 200 | 102 | > 200 | 
O=c1[nH]cc(F)c(=O)[nH]1 [FLUOROURACIL] |  |  | 24.6 | 39.9 | 
CS(=O)(=O)N1CCC(Nc2nccc(Nc3ccc(Cl)cc3)n2)CC1 | 78.6 | > 200 | > 200 | > 200 | 
